Reference: ChEMBL document CHEMBL3865784 (Eur J Med Chem, 2016)

Legend:
[1] = Cytotoxicity against human MDA-MB-435 cells overexpressing NQO1 assessed as reduction in cell viability after 72 hrs by MTT assay; type: functional, cell-based; settings: MDA-MB-435, 72 h
Summary of the method: (§1)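 Cancer lines from NCI, grown in RPMI 1640 with 10% FBS, 2 mM L-glutamine, penicillin/streptomycin, 37 °C, 5% CO2; seeded 0.1 × 10^6 cells/well (HL-60) or 0.7 × 10^5 cells/well (solid tumours). Compounds in DMSO, final 0.1% v/v; DMSO vehicle as negative control.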

[2] = Cytotoxicity against human SF295 cells overexpressing NQO1 assessed as reduction in cell viability after 72 hrs by MTT assay; type: functional, cell-based; settings: SF-295, 72 h
[3] = Cytotoxicity against human HCT116 cells expressing NQO1 assessed as reduction in cell viability after 72 hrs by MTT assay; type: functional, cell-based; settings: HCT-116, 72 h; summary of the method: as §1
[4] = Cytotoxicity against NQO1-deficient human PBMC assessed as reduction in cell viability after 72 hrs by MTT assay; type: toxicity, cell-based; settings: pbmc
[5] = Cytotoxicity against NQO1-deficient chinese hamster V79 cells assessed as reduction in cell viability after 72 hrs by MTT assay; type: toxicity, cell-based, Cricetulus griseus; settings: v79
[6] = Cytotoxicity against human PC3 cells overexpressing NQO1 assessed as reduction in cell viability after 72 hrs by MTT assay; type: functional, cell-based; settings: PC-3, 72 h
[7] = Cytotoxicity against human OVCAR8 cells overexpressing NQO1 assessed as reduction in cell viability after 72 hrs by MTT assay; type: functional, cell-based; settings: OVCAR-8, 72 h; summary of the method: as §1
[8] = Cytotoxicity against NQO1-deficient human HL60 cells assessed as reduction in cell viability after 72 hrs by MTT assay; type: functional, cell-based; settings: HL-60, 72 h; summary of the method: as §1
Mus musculus = species on record: Mus musculus; assay: Cytotoxicity against NQO1-deficient mouse L929 cells assessed as reduction in cell viability after 72 hrs by MTT assay; type: toxicity, cell-based; settings: l929
L929 [9] = assay: Selectivity index, ratio of IC50 for NQO1-deficient mouse L929 cells to IC50 for NQO1-deficient human HL60 cells; type: functional
Summary of the method: (§2)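 Selectivity index is IC50 in the normal cells divided by IC50 in the cancer line. Normal cells: V79 and L929 in DMEM, PBMC in RPMI with phytohaemagglutinin. Cancer lines in RPMI with 10% FBS, seeded at 0.1 × 10^6 (HL-60) or 0.7 × 10^5 cells/well (solid tumors). Absorbance 550 nm; nonlinear regression.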

L929 [10] = assay: Selectivity index, ratio of IC50 for NQO1-deficient mouse L929 cells to IC50 for human SF295 cells overexpressing NQO1; summary of the method: as §2
HL-60 [11] = assay: Selectivity index, ratio of IC50 for NQO1-deficient human PBMC to IC50 for NQO1-deficient human HL60 cells; summary of the method: as §2
HL-60 [12] = assay: Selectivity index, ratio of IC50 for NQO1-deficient chinese hamster V79 cells to IC50 for NQO1-deficient human HL60 cells; type: functional; summary of the method: as §2
L929 [13] = assay: Selectivity index, ratio of IC50 for NQO1-deficient mouse L929 cells to IC50 for human MDA-MB-435 cells overexpressing NQO1; summary of the method: as §2
SF-295 = assay: Selectivity index, ratio of IC50 for NQO1-deficient chinese hamster V79 cells to IC50 for human SF295 cells overexpressing NQO1; summary of the method: as §2
[14] = Selectivity index, ratio of IC50 for NQO1-deficient human PBMC to IC50 for human MDA-MB-435 cells overexpressing NQO1; summary of the method: as §2
V79 = assay: Selectivity index, ratio of IC50 for NQO1-deficient chinese hamster V79 cells to IC50 for human MDA-MB-435 cells overexpressing NQO1; summary of the method: as §2

In the case of `CC1(C)CCC2=C(O1)c1ccccc1C(=O)C2=O` [LAPACHONE], the IC50 [1] is reported as 0.25 µM, the IC50 [2] is reported as 0.95 µM and the IC50 [3] is reported as 0.87 µM. It also gave an IC50 [4] of over 20.6 µM.
Work on `C#Cc1cccc(NC2C3=C(OC2(C)C)C(=O)c2ccccc2C3=O)c1` (stereo not drawn) yielded an IC50 [1] of 3.93 µM, an IC50 [2] of over 14.6 µM and an IC50 [5] of 6.06 µM. For the same compound, the IC50 [6] was 5.15 µM, the IC50 [7] was 7.13 µM and the IC50 [8] was 2.59 µM. The IC50 [3] was 4.6 µM and the IC50 [4] was 6.46 µM.
`CC1(C)OC2=C(C(=O)c3ccccc3C2=O)C1N=[N+]=[N-]` (stereo not drawn) gave an IC50 [1] of 2.52 µM, an IC50 [2] of 3.04 µM and an IC50 [6] of 4.09 µM. It also gave an IC50 [7] of 3.53 µM, an IC50 (Mus musculus) of 3.68 µM and an IC50 [8] of 2.23 µM. It also gave an IC50 [3] of 3.3 µM and an IC50 [4] of 3.16 µM.
`CC1(C)OC2=C(C(=O)C(=O)c3ccccc32)C1N=[N+]=[N-]` (stereo not drawn) gave an IC50 [5] of 3.27 µM, an IC50 [6] of 1.74 µM and an IC50 [7] of 1.34 µM. It also gave an IC50 (Mus musculus) of 2.67 µM and an IC50 [3] of 0.89 µM.
In the case of `O=C1C2=C(C(=O)c3ccccc31)[C@H](c1ccccc1)[C@@H](n1cc(C[Se]c3ccccc3)nn1)CO2`, the IC50 [1] is reported as 6.82 µM, the IC50 [2] is reported as 5.58 µM and the IC50 [5] is reported as 6.74 µM. It also gave an IC50 [6] of 7.79 µM, an IC50 (Mus musculus) of 7.16 µM and an IC50 [8] of 8.26 µM. The IC50 [3] was 7.22 µM.
In the case of `CC1(C)CC(Nc2cccc(-c3cn(C[Se]c4ccccc4)nn3)c2)C2=C(O1)C(=O)c1ccccc1C2=O` (stereo not drawn), the IC50 [1] is reported as 1.49 µM, the “Ratio IC50” value (L929 [9]) is reported as 1.6 and the IC50 [2] is reported as 1.88 µM. For the same compound, the “Ratio IC50” value (L929 [10]) was 1.7, the IC50 [5] was 3.65 µM and the IC50 [6] was 2.6 µM. The “Ratio IC50” value (HL-60 [11]) was 2, the IC50 [7] was 3.09 µM and the IC50 (Mus musculus) was 3.3 µM. For the same compound, the “Ratio IC50” value (HL-60 [12]) was 1.8, the IC50 [8] was 2 µM and the IC50 [3] was 4.9 µM. For the same compound, the “Ratio IC50” value (L929 [13]) was 2.2, the IC50 [4] was 4.16 µM and the “Ratio IC50” value (SF-295) was 1.9. For the same compound, the “Ratio IC50” value [14] was 2.8 and the “Ratio IC50” value (V79) was 2.4.
Compound `CC1(C)OC2=C(C(=O)c3ccccc3C2=O)C1n1cc(C[Se]c2ccccc2)nn1` (stereo not drawn) has an IC50 [1] of 2.15 µM, an IC50 [2] of 2.65 µM and an IC50 [5] of 4.03 µM. It also gave an IC50 [6] of 2.95 µM, an IC50 [7] of 2.8 µM and an IC50 (Mus musculus) of 3.77 µM. For the same compound, the IC50 [8] was 1.59 µM, the IC50 [3] was 2.54 µM and the IC50 [4] was 3.23 µM.
For `CC1(C)CC(n2cc(C[Se]c3ccccc3)nn2)C2=C(O1)C(=O)c1ccccc1C2=O` (stereo not drawn), the IC50 [2] was 4.2 µM, the IC50 [6] was 3.89 µM and the IC50 [7] was 2.55 µM. For the same compound, the IC50 [8] was 5.46 µM, the IC50 [3] was 2.24 µM and the IC50 [4] was 4.45 µM.
Work on `O=C1C2=C(C(=O)c3ccccc31)[C@H](c1cccc3ccccc13)[C@@H](n1cc(C[Se]c3ccccc3)nn1)CO2` yielded an IC50 [1] of over 8.67 µM, an IC50 [2] of over 8.67 µM and an IC50 [5] of over 8.67 µM. It also gave an IC50 [6] of over 8.67 µM, an IC50 [7] of over 8.67 µM and an IC50 (Mus musculus) of over 8.67 µM. The IC50 [8] was over 8.67 µM, the IC50 [3] was over 8.67 µM and the IC50 [4] was over 8.67 µM.
